Results from ChEMBL document CHEMBL5252546, “Salutaxel, a Conjugate of Docetaxel and a Muramyl Dipeptide (MDP) Analogue, Acts as Multifunctional Prodrug That Inhibits Tumor Growth and Metastasis” (J Med Chem, 2018).
Activity calls are given as the source filed them. The calls are words filed in the database; no cut-off is given here.

Legend:
in vivo [1] = conditions: mouse, tumor, iv, 5.7 mg/kg
in vivo [2] = conditions: mouse, plasma, iv, 5.7 mg/kg
[3] = Toxicity in BALB/c mouse xenografted with human NCI-H1975 cells assessed as body weight loss at 5.7 mg/kg,iv administrated once per week for 3 weeks; format: organism-based; conditions: in vivo, 504 h
Outline: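 Nude BALB/c nu/nu mice received subcutaneous human tumour cells into the right flank. Dosing started at mean tumour volume of 100–120 mm3, iv once weekly for 3 weeks; the taxane arm was an equimolar control. Body weight and overt side effects were monitored. Mean ± SEM, n = 8.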

[4] = Drug concentration in rat plasma at 4 mg/kg,iv measured after 24 hrs; format: ADME, organism-based; conditions: in vivo
Outline: (§1)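 Rats received 4 mg/kg iv. Parent drug and released docetaxel were assayed in tissues and plasma from the first sampling at 0.25 h to 24 h. The lower limit of quantitation was 200 ng/g.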

HT-29 = experiment: Antiproliferative activity against human HT-29 cells assessed inhibition of cell growth incubated for 72 hrs by SRB assay; format: functional, cell-based; conditions: HT-29, 72 h
[5] = Acute toxicity in Sprague-Dawley rat assessed as lethal dose at iv administration; format: organism-based; conditions: in vivo
Outline: (§2)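 Acute toxicity after a single intravenous administration. […] In dogs, an approximate lethal dose range was determined.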

[6] = Tmax in male Beagle dog at 1 mg/kg,iv measured upto 24 hrs; format: ADME, organism-based, Canis lupus familiaris; conditions: in vivo
[7] = Acute toxicity in Beagle dog assessed as lethal dose at iv administration; format: organism-based, Canis lupus familiaris; conditions: in vivo
Outline: as §2

[8] = Drug excretion in rat bile at 4 mg/kg,iv measured upto 48 hrs; format: ADME, organism-based; conditions: read-out: Drug excretion
Outline: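 Rats were dosed iv. Bile was collected from 0 to 48 h, and cumulative excretion of the unchanged prototype was expressed as a percentage of the dose.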

4T1 [9] = experiment: Antitumor activity against mouse 4T1 cells implanted in BALB/c mouse assessed as decrease in PROK2 mRNA expression in lung at 20 mg/kg,iv administrated qd for 2 days by qRT-PCR analysis; format: functional, organism-based; conditions: time 2.0 day
Outline: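 Day 19 after 4T1 implantation, mice randomised into five groups; iv vehicle or 20 mg/kg plus ip C12-iE-DAP (50 μg/mouse) and MDP (100 μg/mouse) once daily for 2 days; killed after 48 h; lung mRNA for MMP8, MMP9, PROK2, S100A8, S100A9 and IL-1β by qPCR; mean ± SEM.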

[10] = Clearance in female rat at 8 mg/kg,iv measured upto 24 hrs; format: ADME, organism-based; conditions: in vivo
Outline: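 Rats were given a single iv injection at 2, 4 or 8 mg/kg. Plasma parent drug and released docetaxel were followed over time. Cmax, Tmax, AUC, MRT, t1/2, CL and Vss were reported for males, females and all animals combined.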

[11] = Drug distribution in rat liver at 4 mg/kg,iv measured by 0.25 hrs; format: ADME, organism-based; conditions: in vivo
Outline: as §1

[12] = Plasma protein binding in rat plasma incubated for 4 hrs; format: ADME, cell-free; conditions: read-out: PPB (converted)
[13] = Volume of distribution at steady state in male rat at 4 mg/kg,iv measured upto 24 hrs; format: ADME, organism-based; conditions: in vivo, read-out: Vdss
[14] = Volume of distribution at steady state in male Beagle dog at 1 mg/kg,iv measured upto 24 hrs; format: ADME, organism-based, Canis lupus familiaris; conditions: in vivo, read-out: Vdss
[15] = Half life in mouse tumor implanted with mouse 4T1 cells at 10 mg/kg,iv measured upto 72 hrs; format: ADME, organism-based, Neoplasm
[16] = MRT (0 to infinity) in Beagle dog at 2 mg/kg,iv measured upto 24 hrs; format: ADME, organism-based, Canis lupus familiaris; conditions: in vivo
[17] = Volume of distribution at steady state in Beagle dog at 1 mg/kg,iv measured upto 24 hrs; format: ADME, organism-based, Canis lupus familiaris; conditions: in vivo, read-out: Vdss
[18] = Cmax in Beagle dog at 1 mg/kg,iv measured upto 24 hrs; format: ADME, organism-based, Canis lupus familiaris; set-up: dose 1 mg/kg, time < 24 hrs, route iv; conditions: in vivo
Outline: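 Beagle dogs were given a single iv infusion at 1, 2 or 4 mg/kg. Plasma parent drug and released docetaxel were followed over time. Cmax, Tmax, AUC, MRT, t1/2, CL and Vss were reported by sex and for all dogs combined.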

[19] = Toxicity in Beagle dog assessed as facial swelling at 3 to 18 mg/kg,iv measured upto 24 hrs; format: organism-based, Canis lupus familiaris; conditions: in vivo, dose 3-18 mg/kg
[20] = Half life in female Beagle dog at 1 mg/kg,iv measured upto 24 hrs; format: ADME, organism-based, Canis lupus familiaris; conditions: in vivo
[21] = AUC (0-infinity) in male Beagle dog at 2 mg/kg,iv measured upto 24 hrs; format: ADME, organism-based, Canis lupus familiaris; set-up: time < 24 hrs, dose 2 mg/kg, route iv; conditions: in vivo
Outline: (§3)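 Single iv dose: rats 2, 4 or 8 mg/kg by intravenous injection; Beagle dogs 1, 2 or 4 mg/kg by intravenous infusion. Plasma concentration–time data were analysed by sex and pooled. Reported parameters: Cmax, Tmax, AUC0−t, AUC0−∞, MRT0−∞, t1/2, CL, Vss, given as mean ± SD.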

[22] = Tmax in rat at 4 mg/kg,iv measured upto 24 hrs; format: ADME, organism-based; conditions: in vivo
[23] = Drug metabolism in rat plasma assessed as metabolite MDA-205 formation at 4 mg/kg,iv measured after 24 hrs; format: ADME, organism-based; conditions: in vivo
[24] = Chronic toxicity in male Beagle dog at 3 to 18 mg/kg,iv administered once per week for 30 days; format: organism-based, Canis lupus familiaris; conditions: in vivo, 720 h, dose 3-18 mg/kg, time 30 day
Outline: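 Long-term toxicity: rats given iv 2, 4 or 8 mg/kg and dogs 3, 6 or 18 mg/kg once weekly over 30 days; toxicokinetics recorded; highest non-severely toxic dose determined by sex.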

[25] = Toxicity in BALB/c mouse xenografted with human HCT-116 cells assessed as body weight loss at 10 mg/kg,iv administrated once per week for 3 weeks; format: organism-based; conditions: in vivo, 504 h
[26] = Stability in mouse plasma assessed as compound remaining at 1 uM incubated for 6 hrs; format: ADME, cell-free
[27] = AUC (0-infinity) in male Beagle dog at 4 mg/kg,iv measured upto 24 hrs; format: ADME, organism-based, Canis lupus familiaris; set-up: dose 4 mg/kg, time < 24 hrs, route iv; conditions: in vivo
Outline: as §3

[28] = AUC (0-t) in Beagle dog at 1 mg/kg,iv measured upto 24 hrs; format: ADME, organism-based, Canis lupus familiaris; set-up: dose 1 mg/kg, time < 24 hrs, route iv; conditions: in vivo
Outline: as §3

4T1 [29] = experiment: Antitumor activity against mouse 4T1 cells implanted in BALB/c mouse assessed as increase in lung NOD1 expression level at 5 to 20 mg/kg,iv administrated once per week for 4 weeks by western blot assay; format: functional, organism-based; conditions: dose 5-20 mg/kg
Outline: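 4T1 fat-pad model in BALB/c mice, iv once weekly for 4 weeks; MMP9, MMP2 and NOD1 in spleen, lung and tumour by western blot, β-actin loading control; bands averaged over five mice per group, representative of two independent experiments.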

4T1 [30] = experiment: Antitumor activity against mouse 4T1 cells xenografted with BALB/c mouse assessed as decrease in lung metastasis at 10 mg/kg,iv administrated once per week for 4 weeks; format: functional, organism-based
Outline: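 4T1 cells injected into the mammary fat pad of BALB/c mice; iv saline vehicle or 5, 10 or 20 mg/kg once weekly for 4 weeks; body weight, tumour volume, tumour weight, lung metastatic nodule count and metastasis score recorded; n = 10, mean ± SEM, ANOVA and Student's t test.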

[31] = Toxicity in BALB/c mouse xenografted with human MDA-MB-231 cells assessed as side effects at 10 mg/kg,iv administrated once per week for 3 weeks; format: organism-based; conditions: in vivo, 504 h
[32] = Half life in female rat at 8 mg/kg,iv measured upto 24 hrs; format: ADME, organism-based; conditions: in vivo
[33] = Drug metabolism in dog hepatocytes assessed as docetaxel metabolite formation at 20 uM incubated for 180 mins; format: ADME, cell-based, Canis lupus familiaris, Hepatocyte; conditions: 3 h

For CC(=O)O[C@@]12CO[C@@H]1C[C@H](O)[C@@]1(C)C(=O)[C@H](O)C3=C(C)[C@@H](OC(=O)[C@H](O)[C@@H](NC(=O)OC(C)(C)C)c4ccccc4)C[C@@](O)([C@@H](OC(=O)c4ccccc4)[C@H]21)C3(C)C [DOCETAXEL ANHYDROUS], the AUC(0-t) at 72 h (in vivo [1]) was 27 µM·h, the AUC(0-t) at 72 h (in vivo [2]) was 2.24 µM·h and the Activity [3] was “Non-Toxic”.
Molecule CC(=O)O[C@@]12CO[C@@H]1C[C@H](O)[C@@]1(C)C(=O)[C@H](O)C3=C(C)[C@@H](OC(=O)[C@H](OC(=O)CCC(=O)NCCCC[C@H](NC(=O)CC[C@@H](NC(=O)[C@H](C)NC(=O)/C=C/c4ccc(F)cc4Cl)C(N)=O)C(=O)O)[C@@H](NC(=O)OC(C)(C)C)c4ccccc4)C[C@@](O)([C@@H](OC(=O)c4ccccc4)[C@H]21)C3(C)C has a Drug uptake [4] of 1%, an IC50 (HT-29) of 16.3 nM and an LD50 [5] of 13.2 mg/kg. It also gave a Tmax [6] of 30 min, an LD [7] of 33 mg/kg and a dose excreted at 48 h [8] of 82.9%. For the same molecule, the Activity (4T1 [9]) was “Active”, the clearance [10] was 3.39 mL/min/kg and the Drug uptake [11] was “Active”. It also gave a fraction unbound at 4 h [12] of 0.007, a Vd [13] of 0.073 L/kg and a Vd [14] of 0.134 L/kg. It also gave a half-life [15] of 93.6 min, an MRT inf [16] of 14.2 min and a Vd [17] of 0.169 L/kg. The Cmax [18] was 3880 ng/mL, the Activity [19] was “Toxic” and the half-life [20] was 29 min. The AUC(0-inf) [21] was 4890 ng·h/mL, the Tmax [22] was 4.98 min and the Drug metabolism [23] was “Metabolite_Detected”. For the same molecule, the Activity [24] was “Non-Toxic”, the Activity [25] was “Non-Toxic” and the Stability [26] was “Stable”. For the same molecule, the AUC(0-inf) [27] was 15300 ng·h/mL, the AUC(0-t) at 24 h [28] was 1590 ng·h/mL and the Activity (4T1 [29]) was “Active”. The Activity (4T1 [30]) was “Active”, the Activity [31] was “Non-Toxic” and the half-life [32] was 15.2 min. The Drug metabolism [33] was “Metabolite_Detected”.
